Among the data in ChEMBL document CHEMBL1129346, “First examples of peptidomimetic inhibitors of interleukin-1 beta converting enzyme” (J Med Chem, 1996) are k obs / 1 values, retold here.

One assay addresses T1, Caspase-1 (Homo sapiens) (UniProt P29466).
T1 sequence (whole entry): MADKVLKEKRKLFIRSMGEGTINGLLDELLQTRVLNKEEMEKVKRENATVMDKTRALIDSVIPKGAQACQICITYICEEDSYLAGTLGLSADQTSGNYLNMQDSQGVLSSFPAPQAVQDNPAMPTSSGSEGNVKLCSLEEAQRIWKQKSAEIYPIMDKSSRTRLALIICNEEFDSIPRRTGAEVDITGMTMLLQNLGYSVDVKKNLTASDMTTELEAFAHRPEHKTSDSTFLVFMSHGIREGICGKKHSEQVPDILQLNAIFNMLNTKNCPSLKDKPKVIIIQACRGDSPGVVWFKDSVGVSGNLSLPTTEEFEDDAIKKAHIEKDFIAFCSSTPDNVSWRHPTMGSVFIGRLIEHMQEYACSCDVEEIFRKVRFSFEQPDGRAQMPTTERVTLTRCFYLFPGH
Put plainly: Second order rate constant of inactivation for compound was measured against Interleukin-1-beta converting enzyme partially purified from THP-1 cells. Put shortly: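 ICE was partially purified from THP-1 cells by DEAE-Sephacel and Sephadex G-75 steps. Fluorescence progress curves were recorded at 37 °C over 30 min, and the nonlinear curves were analysed by the Tian–Tsou method. Standard error was <10%.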
On to `O=C(O)C[C@H](NC(=O)Cn1c(-c2ccc(F)cc2)ncc(NC(=O)NCc2ccccc2)c1=O)C(=O)COC(=O)c1c(Cl)cccc1Cl`, for which the k obs / 1 was 148000 M⁻¹ s⁻¹. `CC(C)[C@H](NC(=O)OCc1ccccc1)C(=O)N[C@@H](C)C(=O)N[C@@H](CC(=O)O)C(=O)COC(=O)c1c(Cl)cccc1Cl` returned a k obs / 1 of 432000 M⁻¹ s⁻¹. As to `O=C(O)C[C@H](NC(=O)Cn1c(-c2ccc(F)cc2)ncc(NS(=O)(=O)c2ccccc2)c1=O)C(=O)COC(=O)c1c(Cl)cccc1Cl`, the k obs / 1 was 90000 M⁻¹ s⁻¹.

Regarding `O=C(O)C[C@H](NC(=O)Cn1c(-c2ccc(F)cc2)ncc(NC(=O)OCc2ccccc2)c1=O)C(=O)COC(=O)c1c(Cl)cccc1Cl`, the k obs / 1 stood at 268000 M⁻¹ s⁻¹. As to `Nc1cnc(-c2ccc(F)cc2)n(CC(=O)N[C@@H](CC(=O)O)C(=O)COC(=O)c2c(Cl)cccc2Cl)c1=O`, the k obs / 1 amounted to 36000 M⁻¹ s⁻¹. Still for that read-out and setting: the figure for `O=C(O)C[C@H](NC(=O)Cn1c(-c2cccnc2)ncc(NC(=O)OCc2ccccc2)c1=O)C(=O)COc1cc(C(F)(F)F)nn1-c1ccccc1` is 145000 M⁻¹ s⁻¹; for `Cc1ncc(NC(=O)OCc2ccccc2)c(=O)n1CC(=O)N[C@@H](CC(=O)O)C(=O)COc1cc(C(F)(F)F)nn1-c1ccccc1` it is 95000 M⁻¹ s⁻¹. With `CN(C)CCCCCC(=O)Nc1cnc(-c2ccc(F)cc2)n(CC(=O)N[C@@H](CC(=O)O)C(=O)COC(=O)c2c(Cl)cccc2Cl)c1=O`, the k obs / 1 amounted to 90000 M⁻¹ s⁻¹. `O=C(O)C[C@H](NC(=O)Cn1c(-c2ccc(F)cc2)ncc(NC(=O)c2ccco2)c1=O)C(=O)COC(=O)c1c(Cl)cccc1Cl`: the k obs / 1 was found to be 46000 M⁻¹ s⁻¹.

In the next assay the target is T1, Caspase-1 (Homo sapiens). In words: The binding affinity of compound was measured against Interleukin-1-beta converting enzyme in monocytic cells. The format is cell-based. Put shortly: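 ICE was partially purified from THP-1 cells by DEAE-Sephacel and Sephadex G-75 steps. The assay buffer was 10 mM HEPES pH 7.5 with 25% glycerol and 1 mM DTT, and the substrate was 10 μM Suc-Tyr-Val-Ala-Asp-AMC. Fluorescence progress curves were recorded at 37 °C over 30 min, and the nonlinear curves were analysed by the Tian–Tsou method. Standard error was <10%.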
Take `O=C(O)C[C@H](NC(=O)Cn1c(-c2ccc(F)cc2)ncc(NC(=O)OCc2ccccc2)c1=O)C(=O)COc1cc(C(F)(F)F)nn1-c1ccccc1`: the k obs / 1 was 157000 M⁻¹ s⁻¹. Same read-out and setting: in the case of `O=C(O)C[C@H](NC(=O)Cn1c(-c2ccc(F)cc2)ncc(NC(=O)OCc2ccccc2)c1=O)C(=O)COP(=O)(c1ccccc1)c1ccccc1` it was 145000 M⁻¹ s⁻¹.
